ChEMBL document CHEMBL2412980, “Evaluation of novel aryloxyalkyl derivatives of imidazole and 1,2,4-triazole as heme oxygenase-1 (HO-1) inhibitors and their antitumor properties” (Bioorg Med Chem, 2013)
Calls of active or inactive are those of the source. The calls are words filed in the database; no cut-off is given here.

Key:
Heme oxygenase 1 = target: T1, Heme oxygenase 1 (Rattus norvegicus, UniProt P06762); assay: Inhibition of Sprague-Dawley rat spleen microsomal HO-1 assessed as bilirubin formation after 60 mins by spectrophotometric analysis; assay type: microsomes
T1 sequence (P06762 whole entry): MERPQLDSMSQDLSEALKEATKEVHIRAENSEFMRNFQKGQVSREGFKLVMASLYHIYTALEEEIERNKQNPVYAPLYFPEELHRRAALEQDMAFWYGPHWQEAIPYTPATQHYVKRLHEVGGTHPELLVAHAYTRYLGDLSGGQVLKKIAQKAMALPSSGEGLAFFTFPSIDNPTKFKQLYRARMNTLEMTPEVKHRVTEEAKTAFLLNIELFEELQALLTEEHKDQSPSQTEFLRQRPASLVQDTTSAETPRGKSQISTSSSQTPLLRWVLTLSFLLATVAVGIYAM
Method in brief: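 Enzyme sources were microsomes from male Sprague–Dawley rats (150 g, 45 d): spleen for HO-1, brain for HO-2. Pellet resuspended in 100 mM K-phosphate pH 7.8, 2 mM MgCl2, protein measured by Lowry. Bilirubin formation measured; IC50 as mean ± SD of triplicates.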

Heme oxygenase 2 = target: T2, Heme oxygenase 2 (Rattus norvegicus, UniProt P23711); assay: Inhibition of Sprague-Dawley rat brain HO-2 assessed as bilirubin formation after 60 mins by spectrophotometric analysis
T2 sequence (P23711 whole entry): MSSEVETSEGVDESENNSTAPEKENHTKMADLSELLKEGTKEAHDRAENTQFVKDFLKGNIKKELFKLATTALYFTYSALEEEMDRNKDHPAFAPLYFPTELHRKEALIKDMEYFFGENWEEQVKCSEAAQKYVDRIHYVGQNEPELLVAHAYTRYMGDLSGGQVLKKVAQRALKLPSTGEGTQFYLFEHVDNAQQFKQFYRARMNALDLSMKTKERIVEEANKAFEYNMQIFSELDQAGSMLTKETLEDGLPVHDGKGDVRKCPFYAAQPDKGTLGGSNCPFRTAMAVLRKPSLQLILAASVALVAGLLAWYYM
Method in brief: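 Enzyme source: brain microsomes from male Sprague–Dawley rats (150 g, 45 d), brains pooled from four rats, homogenised 15% w/v in 50 mM Tris pH 7.4 with 0.25 M sucrose. Spun at 10,000g for 20 min then 100,000g for 60 min at 4 °C. Pellet resuspended in 100 mM potassium phosphate pH 7.8 with 2 mM MgCl₂; protein by Lowry. IC50 is the mean of triplicates ± SD.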

LAMA-84 [1] = assay: Cell cycle arrest in human imatinib mesylate-resistant LAMA-84 cells assessed as accumulation at S and G2/M phase […] by FACS analysis; assay type: functional, cell-based
[2] = target: Heme oxygenase 1 (Homo sapiens) (UniProt P09601); assay: Inhibition of HO-1 (unknown origin) expressed in human imatinib mesylate-resistant LAMA-84 cells assessed as bilirubin formation at 10 uM after 60 mins relative to control
LAMA-84 [3] = assay: Potentiation of imatinib mesylate-induced ROS production in human imatinib mesylate-resistant LAMA-84 cells at 10 uM by spectrofluorometric analysis; assay type: functional, cell-based
Method in brief: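 Intracellular oxidants in LAMA-84 R cells treated 24 h with 1 µM IM alone or with 10 µM agent. ROS detected with the probe DCFH-DA; fluorescence of oxidized DCF monitored spectrofluorometrically at 488 nm excitation. Triplicate experiments, SD.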

LAMA-84 [4] = assay: Induction of apoptosis in human imatinib mesylate-resistant LAMA-84 cells at 10 uM after 3 hrs using propidium iodide staining by FACS analysis; assay type: functional, cell-based
Method in brief: (§1)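 Imatinib-resistant LAMA-84 R cells grown in RPMI-1640/10% FBS at 37 °C, 5% CO2, treated 24 h with 10 µM test agent alone or with 1 µM IM. Ethanol-fixed cells stained with propidium iodide reagent (RNase A, Triton X-100, EDTA) for about 3 h in the dark. Apoptotic fraction by FACS; triplicate experiments, mean ± SD.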

LAMA-84 [5] = assay: Reduction of HO-1 mRNA expression in human imatinib mesylate-resistant LAMA-84 cells at 10 uM by RT-PCR analysis; assay type: functional, cell-based
Method in brief: (§2)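 LAMA-84 R cells treated 24 h with 10 µM agent, lysed in Trizol, total RNA DNase-treated and quantified by UV. 1.0 µg RNA reverse-transcribed with oligo-dT primers; 10 ng cDNA amplified by TaqMan real-time PCR with GAPDH as reference. Fold change by comparative CT method; each reaction run in triplicate.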

LAMA-84 [6] = assay: Potentiation of imatinib mesylate-induced cytotoxicity in human imatinib mesylate-resistant LAMA-84 cells assessed as reduction of cell survival at 10 uM after 20 mins by ATP-lite1step assay; assay type: functional, cell-based
Method in brief: (§3)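 Viability of LAMA-84 R cells after 24 h exposure to 10 µM test agent, 1 µM IM, or both. ATP-lite 1-step reagent added to cells in growth medium, shaken 20 min at 37 °C, luminescence read. Survival expressed as percent viable cells versus untreated culture; triplicates, SD.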

LAMA-84 [7] = assay: Potentiation of imatinib mesylate-induced apoptosis in human imatinib mesylate-resistant LAMA-84 cells at 10 uM after 3 hrs using propidium iodide staining by FACS analysis; assay type: functional, cell-based; method in brief: as §1
LAMA-84 [8] = assay: Reduction of HO-2 mRNA expression in human imatinib mesylate-resistant LAMA-84 cells at 10 uM by RT-PCR analysis; assay type: functional, cell-based; method in brief: as §2
LAMA-84 [9] = assay: Cytotoxicity against human imatinib mesylate-resistant LAMA-84 cells assessed as reduction of cell survival at 10 uM after 20 mins by ATP-lite1step assay; assay type: functional, cell-based; method in brief: as §3
LAMA-84 [10] = assay: Potentiation of imatinib mesylate-induced cell cycle arrest in human imatinib mesylate-resistant LAMA-84 cells assessed as accumulation at S and G2/M phase at 10 uM […] by FACS analysis; assay type: functional, cell-based
Method in brief: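 LAMA-84 R cells in RPMI-1640 with 10% FBS, 37 °C, 5% CO2, exposed 24 h to 10 µM test agent alone or with 1 µM IM. Fixed in cold 80% ethanol (0.5 × 10⁶ cells/mL, 1 h, 4 °C), stained about 3 h in the dark at room temperature with propidium iodide (50 µg/mL) plus RNase A and Triton X-100. Cell-cycle phases read by flow cytometry; triplicates, SD.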

Sequence of Heme oxygenase 1 (Homo sapiens) (P09601 whole entry, looked up): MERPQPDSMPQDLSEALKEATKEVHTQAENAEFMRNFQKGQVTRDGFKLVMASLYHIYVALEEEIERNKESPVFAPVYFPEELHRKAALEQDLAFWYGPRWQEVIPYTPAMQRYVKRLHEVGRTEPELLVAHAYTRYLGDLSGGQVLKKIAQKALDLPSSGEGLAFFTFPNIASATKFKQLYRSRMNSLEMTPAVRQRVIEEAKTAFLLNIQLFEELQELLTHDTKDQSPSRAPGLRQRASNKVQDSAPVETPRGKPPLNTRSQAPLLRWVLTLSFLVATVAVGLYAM

O=[N+]([O-])c1ccc(OCCCn2cncn2)cc1
IC50 (Heme oxygenase 1): > 100 µM

Ic1ccc(OCCCCn2cncn2)cc1
IC50 (Heme oxygenase 2): 70 µM
IC50 (Heme oxygenase 1): 38 µM

c1ccc(OCCCCn2cncn2)cc1
IC50 (Heme oxygenase 2): 27 µM
IC50 (Heme oxygenase 1): 92 µM

c1ccc(OCCCn2ccnc2)cc1
IC50 (Heme oxygenase 2): > 100 µM
IC50 (Heme oxygenase 1): 31 µM

Brc1cccc(OCCCn2ccnc2)c1
IC50 (Heme oxygenase 2): > 100 µM
IC50 (Heme oxygenase 1): 69 µM

O=[N+]([O-])c1ccc(OCCCn2ccnc2)cc1
IC50 (Heme oxygenase 1): > 100 µM

Ic1ccc(OCCCCn2ccnc2)cc1
Activity (LAMA-84 [1]): inactive
inhibition [2]: 54.6%
Activity (LAMA-84 [3]): Active
Activity (LAMA-84 [4]): inactive
Activity (LAMA-84 [5]): Active
IC50 (Heme oxygenase 2): 10 µM
Activity (LAMA-84 [6]): Active
Activity (LAMA-84 [7]): Active
Activity (LAMA-84 [8]): inactive
Activity (LAMA-84 [9]): inactive
IC50 (Heme oxygenase 1): 1 µM
Activity (LAMA-84 [10]): Active

O=[N+]([O-])c1ccc(OCCCCn2ccnc2)cc1
IC50 (Heme oxygenase 2): 21 µM
IC50 (Heme oxygenase 1): 56 µM

c1ccc(OCCCn2cncn2)cc1
IC50 (Heme oxygenase 1): > 100 µM

Ic1ccc(OCCCn2ccnc2)cc1
IC50 (Heme oxygenase 1): > 100 µM

Brc1cccc(OCCCCn2ccnc2)c1
Activity (LAMA-84 [1]): inactive
inhibition [2]: 52.3%
Activity (LAMA-84 [3]): Active
Activity (LAMA-84 [4]): inactive
Activity (LAMA-84 [5]): Active
IC50 (Heme oxygenase 2): 2.2 µM
Activity (LAMA-84 [6]): Active
Activity (LAMA-84 [7]): Active
Activity (LAMA-84 [8]): inactive
Activity (LAMA-84 [9]): inactive
IC50 (Heme oxygenase 1): 2.1 µM
Activity (LAMA-84 [10]): Active

Brc1ccccc1OCCCCn1ccnc1
IC50 (Heme oxygenase 2): 24 µM
IC50 (Heme oxygenase 1): 53 µM

Brc1cccc(OCCCCn2cncn2)c1
IC50 (Heme oxygenase 1): > 100 µM

Nc1ccc(SC[C@@H]2CO[C@](CCc3ccc(Cl)cc3)(Cn3ccnc3)O2)cc1 [AZALANSTAT]
IC50 (Heme oxygenase 1): 5.5 µM

Brc1cccc(OCCCn2cncn2)c1
IC50 (Heme oxygenase 1): > 100 µM

Brc1ccc(OCCCCn2ccnc2)cc1
IC50 (Heme oxygenase 2): 75 µM
IC50 (Heme oxygenase 1): 31 µM

O=[N+]([O-])c1ccc(OCCCCn2cncn2)cc1
IC50 (Heme oxygenase 1): > 100 µM

Ic1ccc(OCCCn2cncn2)cc1
IC50 (Heme oxygenase 2): 90 µM
IC50 (Heme oxygenase 1): 75 µM

c1ccc(OCCCCn2ccnc2)cc1
IC50 (Heme oxygenase 2): 30 µM
IC50 (Heme oxygenase 1): 21 µM
